Data set [1] has as its system SiHa. Nature of the data set: Induction of cell cycle arrest in human SiHa cells assessed as accumulation of cells at S phase at 0.30 uM after 24 hrs by propidium iodide staining based flow cytometry (reference value: 17.74%). The class given is functional. The settings on record: dose 0.3 µM. (In general: A flow cytometer gives signals particle by particle.)
In the next data set the test system is Raji. The experiment in a line: Induction of apoptosis in human Raji cells at 0.6 to 2.4 uM after 24 hrs by propidium iodide staining based flow cytometry. It counts as functional, cell-based. The settings on record: dose microM 0.6-2.4, time 24.0 hrs.
Data set [2] in a line: Toxicity in BALB/c nude mouse xenografted with human SiHa cells assessed as effect on kidney weight at 15 mg/kg, ip administered once per 2 days for 18 days. It counts as organism-based. Particulars: in vivo, 432 h, time 18 day. In a few lines:
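SiHa tumour fragments passaged from donor mice implanted in the underarm of female BALB/c nude mice (six per group). Compound given at 15 mg/kg ip once every two days for 18 days, with saline and cisplatin 0.2 mg/kg control groups. Body weight recorded every two days; at day 18 mice were sacrificed and organs weighed.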

Data set [3] relates to Quadruplex DNA. The experiment in a line: Binding affinity to c-myc wild-type promoter G-quadruplex/i-motif (unknown origin) expressed in human SiHa cells assessed as reduction in c-myc transcription by measuring decrease in ratio of renilla/firefly luciferase activity after 48 hrs by dual-luciferase reporter assay. The settings on record: dose microM 0.025-0.1, time 48.0 hrs. It counts as cell-based. The gist of the method:
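SiHa cells transfected with 200 ng psiCHECK2 plasmid carrying wild-type, mutant or deleted c-myc promoter. Compounds added 8 h after transfection, then incubated 48 h at 37 °C. Cells washed with ice-cold PBS; Renilla/firefly activity ratio read by dual-luciferase assay.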
Background: In a reporter assay the amount or activity of a reporter protein is the signal.

Data set [4] deals with SiHa. The experiment in a line: Induction of apoptosis in human SiHa cells assessed as necrotic cells at 0.6 uM after 24 hrs by annexin V/FITC-propidium iodide staining-based flow cytometric method ( Rvb = 0.1%). The class given is functional.
Data set [5] concerns Quadruplex DNA. The experiment in a line: Binding affinity to c-myc promoter G-quadruplex/i-motif in human CA46 cells assessed as reduction in c-myc mRNA transcription at 0.16 to 2.5 uM incubated for 24 hrs. It counts as cell-based. Particulars: dose microM 0.16-2.5, time 24.0 hrs.
In data set [6] the test system is CA46. The experiment in a line: Antiproliferative activity against human CA46 cells after 48 hrs by MTT assay. It counts as functional, cell-based.
For data set [7], the target named is Quadruplex DNA. The experiment in a line: Binding affinity to c-myc promoter G-quadruplex DNA Pu27 (unknown origin) at 50 uM by isothermal titration calorimetry. It counts as nucleic-acid assay. In a few lines:
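ITC at 20 °C on degassed solutions. Cell held preformed DNA ([…]). Syringe held ligand in the same buffer (50 μM for Pu27, 20 μM for Py33). 28 injections of 10 μL at 4 min intervals. Heats of dilution from ligand-into-buffer runs subtracted before model fitting.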
(In general: In ITC the heat of successive injections is recorded.)

A short description of data set [8]: Stabilization of c-myc promoter i-motif DNA Py33 (unknown origin) assessed as decrease in negative peak intensity at pH 5.5 measured at 260 nanometer by CD spectroscopy. In a few lines:
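Py33 at 1 µM in 1× BPES pH 5.5 (pH 6.8 random-coil reference), with or without ligand. Annealed at 95 °C for 5 min, cooled, kept at 4 °C overnight. CD spectra in a 4 mm cuvette over 230–350 nm, three scans averaged, buffer-corrected; peaks followed at 288 and 260 nm.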

A further data set concerns A-375. Nature of the data set: Antiproliferative activity against human A-375 cells after 48 hrs by MTT assay. The class given is functional, cell-based. Particulars: A-375, 48 h. The gist of the method:
(§1)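 Cells seeded at 5.0×10^3 per well, pre-incubated 12 h at 37 °C, 5% CO2, then exposed to compounds for 48 h; DMSO-only control. MTT (2.5 mg/mL) added for 4 h, formazan dissolved in DMSO, absorbance at 570 nm. Each dose tested in triplicate; IC50 from percentage survival relative to negative control.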

Data set [9] has as its system Quadruplex DNA. Nature of the data set: Binding affinity to c-myc promoter G-quadruplex/i-motif in human SiHa cells assessed as reduction in c-myc mRNA level incubated for 24 hrs by qRT-PCR analysis. The class given is cell-based. Particulars: dose microM 0.625-2.5, time 24.0 hrs. In a few lines: (§2)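 SiHa cells at 0, 0.625, 1.25 and 2.5 μM for 24 h; DMSO control. Total RNA extracted with TRIzol. 1.5 μg RNA reverse-transcribed with oligo dT18 and M-MLV (42 °C 60 min). PCR of 30 cycles (95/58/72 °C), products run on 1.2% agarose. β-actin as internal control; three repeats.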

The subject of data set [10] is SiHa. Nature of the data set: Induction of apoptosis in human SiHa cells assessed as increase in cleaved caspase-9 level incubated for 24 hrs by Western blot analysis. The class given is functional, cell-based. Particulars: dose microM 0.6-2.4, time 24.0 hrs.
For data set [11], the target named is Quadruplex DNA. The experiment in a line: Binding affinity to 5'-biotin labeled c-myc promoter G-quadruplex DNA Pu27 (unknown origin) by surface plasmon resonance method. The class given is nucleic-acid assay. The gist of the method:
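SPR: 5'-biotin DNA diluted to 1 μM and captured (1000 RU) on a sensor chip, with a blank cell as reference. Running buffers: Py33 in 20 mM MES pH 5.8, 100 mM KCl, 0.05% Tween-20; Pu27 and duplex in 50 mM Tris-HCl pH 7.4, 100 mM KCl. Six ligand concentrations serially diluted from DMSO stock. Association 260 s, dissociation 300 s at 25 °C; NaOH regeneration; blank sensorgrams subtracted.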

Data set [12] deals with CA46. Nature of the data set: Induction of cell cycle arrest in human CA46 cells assessed as accumulation of cells at G2/M phase at 0.15 to 0.6 uM after 24 hrs by propidium iodide staining based flow cytometry. Particulars: dose microM 0.15-0.6, time 24.0 hrs. The class given is functional.
In another data set the test system is U2OS. The experiment in a line: Antiproliferative activity against human U2OS cells after 48 hrs by MTT assay. It counts as functional, cell-based. In a few lines:
as §1

For data set [13], the system named is Quadruplex DNA. Nature of the data set: Binding affinity to c-myc promoter G-quadruplex/i-motif in human SiHa cells assessed as reduction in c-myc mRNA level at 1.25 uM incubated for 24 hrs by qRT-PCR analysis. It counts as cell-based. On the set-up: scale not given: the % may be the effect or the level left. The gist of the method: as §2
The subject of data set [14] is SiHa. Nature of the data set: Induction of apoptosis in human SiHa cells assessed as decrease in caspase-9 level incubated for 24 hrs by Western blot analysis. The class given is functional, cell-based. The settings on record: dose microM 0.6-2.4, time 24.0 hrs.
Data set [15] is described as follows: Binding affinity to 5'-biotin labeled c-myc promoter i-motif DNA Py33 (unknown origin) by UV titration method.
Data set [16] concerns SiHa. The experiment in a line: Induction of apoptosis in human SiHa cells assessed as late apoptotic cells at 0.6 uM after 24 hrs by annexin V/FITC-propidium iodide staining-based flow cytometric method ( Rvb = 0.4%). It counts as functional.
The subject of data set [17] is SiHa. The experiment in a line: Induction of apoptosis in human SiHa cells assessed as necrotic cells at 1.2 uM after 24 hrs by annexin V/FITC-propidium iodide staining-based flow cytometric method ( Rvb = 0.1%). It counts as functional.
For data set [18], the system named is Quadruplex DNA. Nature of the data set: Binding affinity to c-myc promoter G-quadruplex/i-motif in human SiHa cells assessed as reduction in c-myc expression at 1.25 uM incubated for 24 hrs by Western blot analysis. It counts as cell-based. Details: scale not given: the % may be the effect or the level left. In a few lines: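 SiHa cells treated 24 h at 0, 0.625, 1.25 and 2.5 μM, then lysed in buffer with 1 mM PMSF. Protein measured by BCA, equal loads run on 8% gel and blotted to PVDF. Probed with anti-c-MYC and anti-β-actin (loading control), HRP anti-rabbit secondary, chemiluminescence read-out.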

A short description of data set [19]: Stabilization of c-myc promoter i-motif DNA Py33 (unknown origin) assessed as increase in slower migration band incubated overnight by silver staining based PAGE analysis. The gist of the method: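 Py33 (3 µM) co-annealed with increasing ligand in 1× BPES pH 6.8 at 95 °C for 5 min, cooled, held at 4 °C overnight. Run on native 20% acrylamide in 1× TBE at 140 V for 5 h at 5 °C, then silver-stained.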

The source made the active and inactive calls. The calls are words filed in the database; no cut-off is given here.

One may read the Kd as a measure of binding affinity in units of concentration. Broadly, the IC50 is the concentration that inhibits the measured activity by half. On to `Cc1ccc2nc3ccc(C)cc3c(NCCCNCCNCCCNc3c4cc(C)ccc4nc4ccc(C)cc34)c2c1`, for which the Activity in the data set with SiHa [1] is 15.22%; in [2] it was “Non-Toxic”; in the data set on Quadruplex DNA [3], “Dose-dependent effect”; in the data set on SiHa [4], 0.5%; with Quadruplex DNA [9] it was “Dose-dependent effect”; with SiHa [10], “Dose-dependent effect”. In addition, the Activity in the data set with Quadruplex DNA [13] is 40.1%; in the data set with SiHa [14], “Dose-dependent effect”; in the data set with SiHa [16] it was 3.8%; in the data set with SiHa [17], 4.6%; in the data set on Quadruplex DNA [18], less than 39.8%; in [19], “Dose-dependent effect”. Besides, the outcome (in the data set on Raji; in [8]; in data set [15]) was Active. Besides, the result in the data set with Quadruplex DNA [5], in the data set with CA46 [6] and in the data set with CA46 [12] was inactive. The Kd on Quadruplex DNA [7] was determined as 810 nM; at Quadruplex DNA [11], 7700 nM. The IC50 in the data set with A-375 came out at 280 nM; in the data set with U2OS, 310 nM.
